# L major viab – reduces viability of Leishmania major promastigotes; resazurin fluorescence viability; inhibition, % at 10 µM; hit rate 9% among 200,000;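 further: promastigotes grown with compound for 44 hours at 28 °C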
# Diaph act CS – activates diaphorase or chemically reduces, flagging diaphorase assay artifacts; Diaphorase/resazurin coupled assay, resorufin fluorescence, 16 min; active compounds read high; 1 = vehicle wells, 0 = NADH-free wells; activation factor at 20 µM; hit rate 0.005% among 190,000; AID 1229;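 active means diaphorase activity raised at least twofold by the compound at 20 µM; inactive means activation factor below 2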
#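 Test system: Clostridium kluyveri diaphorase, purified enzyme; input: enzyme 0.07 U/mL final; buffer or medium: 50 mM HEPES pH 7.4 with 4.542 mM MgCl2, 0.005% Tween 20; also added: 0.114 mM NADH and 0.1 mM resazurin, final amounts; schedule: 16 min enzyme reaction, ambient temperature; technique: fluorescence of resorufin, 544 nm excitation, 590 nm emission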
# DTT redox prof – compounds producing H2O2 with reducing agent – biochemical, NIH compound library profiling, artefact control for MLSCN library redox annotation, primary screen; DTT-dependent redox cycling H2O2, phenol red/HRP absorbance; 100% = 100 µM peroxide control, 0% = buffer; AID 878; activation, % at 10 µM; hit rate 0.03% among 200,000;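 active means activation of at least 50% relative to the plate's high and low controls in the primary single-dose screen; inactive means activation below 50%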;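 further: compound incubated with DTT at 0.8 mM final as the reducing agent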
# Diaphorase inh – inhibits diaphorase or chemically oxidizes, flagging diaphorase assay artifacts; diaphorase resazurin-to-resorufin fluorescence, NADH, 16 min; bacterial (C. kluyveri) enzyme, not human; inhibition, % at 20 µM; hit rate 0.69% among 190,000; AID 1217;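 active means primary screen inhibition at 20 µM above a set limit, cut at about 50% in these data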;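 further: plate controls were DMSO with full reaction for no effect and wells lacking NADH for full effect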
#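 Detection: fluorescence of resorufin formed from resazurin, Ex 544/Em 590 nm; test system: Clostridium kluyveri diaphorase enzyme; amount: 0.14 U/mL diaphorase, enzyme working solution; times: 16-min room-temperature incubation before reading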
# G6PDH CS – counter-screen for G6PDH assay hits: L. mesenteroides G6PDH inhibition; Purified L. mesenteroides G6PDH, diaphorase/resazurin coupled fluorescence, 45 min; inhibition, % at 5 µM; hit rate 0.12% among 200,000
# PfG6PD inh – PfG6PD (Plasmodium falciparum) enzyme inhibition. AID 504690. hit rate 0.78% among 350,000. inhibition, % at 20 µM. PfGluPho enzyme, NADPH resazurin-diaphorase fluorescence;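 active means inhibition reaching at least a set limit at 20 µM in the primary screen, cut at about 59% in these data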;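 further: 0% = DMSO wells with substrate and 100% = DMSO wells lacking glucose-6-phosphate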
# * marks the source's active call; other numbers are inactive results; . = no result shown. The entries come from a sample that favours hits as a whole. Unless noted, no stated cut-off is given here; in the data, active means inhibition above about 50%; inactive means the rest.
SMILES,L major viab,Diaph act CS,DTT redox prof,Diaphorase inh,G6PDH CS,PfG6PD inh
COC(=O)CSc1nc(N)c2c3c(sc2n1)CCCC3,71*,0.8,0,20,-7,24
COc1ccc(CC(=O)N/N=C/c2sccc2C)cc1,.,.,.,.,.,-4
Cc1nn(-c2ccccc2)c(Cl)c1C(=O)NCCCCNC(=O)c1c(C)nn(-c2ccccc2)c1Cl,8,0.8,3,15,3,-12
COc1ccc(NS(=O)(=O)c2ccc(NC(=O)c3ccc(N(C)S(C)(=O)=O)cc3)cc2)c(OC)c1,54*,0.9,0,14,2,0
CCOc1ccc(C(=O)C(CCC(CN(C)C)C(=O)c2ccc(OCC)cc2)CN(C)C)cc1 (stereo not given),100*,1,1,3,2,13
Cc1cc([N+](=O)[O-])cc(C)c1OCC(=O)N/N=C/c1ccc(OC(=O)c2ccccc2Br)cc1,85*,0.9,0,6,0,-2
COc1cc(C2C(C#N)=C(N)OC3=C2C(=O)CC(C)(C)C3)cc2c1OCO2 (stereo not given),.,.,.,.,.,2
CCn1c(C(=O)NCCCN2CCc3ccccc3C2)cc2sccc21,91*,1,0,2,0,-9
O=C(CNC(=O)c1cccc(F)c1)N/N=C/C=C/c1ccccc1,2,1.1,-2,-9,10,-10
OC(Cc1cccnc1)(Cc1cccnc1)c1cc2ccccc2[nH]1,55*,0.9,0,6,2,21
O=C(NCCOc1ccccc1)C(=O)NCC1CCCO1 (stereo not given),-5,0.9,0,14,17,3
Cc1ccc(C2CC(=O)Nc3c2ccc2ccccc32)cc1[N+](=O)[O-] (stereo not given),95*,0.7,1,25,1,26
CCN1C/C(=C/c2ccc(N3CCOCC3)cc2)C(=O)/C(=C/c2ccc(N3CCOCC3)cc2)C1,100*,0.8,0,18,-31,9
O=C(CSc1nc2ccccc2c(=O)n1-c1cccc(C(F)(F)F)c1)NC1CC1,-3,1,0,5,12,-3
CCOc1ccc(NS(=O)(=O)c2cc(OC)ccc2OC)cc1,3,1,0,-3,3,1
C=CCn1c(=O)c(C(=O)Nc2ccccc2C(=O)OCC)c(O)c2ccccc21,68*,0.8,2,20,-22,-7
Cc1ccccc1Sc1c(C#N)c(-c2ccccc2)nn1C,1,0.8,3,18,7,6
CN(CCOCCOc1ccc2ccccc2c1)Cc1ccccc1,100*,0.9,0,5,11,15
N#Cc1ccccc1NC(=O)C1CC(=O)N(c2ccc3c4c(cccc24)CC3)C1 (stereo not given),57*,0.8,0,19,-19,11
O=C(/C=C/c1ccccc1)Nc1nnc(-c2ccco2)o1,65*,0.9,9,7,6,-9
C[C@H](CO)N1C[C@H](C)[C@H](CN(C)C(=O)Nc2ccnc(N3CCOCC3)c2)OCc2cnnn2CCCC1=O,.,.,.,.,.,-13
COc1ccc(NC(=S)N2CCN(CCN=CC3=C(O)CC(c4ccccc4)CC3=O)CC2)cc1 (stereo not given),53*,0.8,.,18,-5,11
Cc1ccc(Nc2nc(N/N=C\c3ccc4c(c3)OCO4)nc(N3CCOCC3)n2)cc1,54*,1.1,1,-6,-6,-10
O=C(NCCn1cccn1)C1CCC(=O)N(CCc2ccccc2)C1 (stereo not given),.,.,.,.,.,5
CC1CN(C(=S)NC(=O)c2ccc([N+](=O)[O-])cc2)CC(C)O1 (stereo not given),-4,0.9,1,8,11,6
SMILES,L major viab,Diaph act CS,DTT redox prof,Diaphorase inh,G6PDH CS,PfG6PD inh
CCN(CC)c1cccc(OC(=O)c2cccnc2Cl)c1,.,.,.,.,.,26
CCCC(=Nc1ccccc1OC)C1=C(O)CC(c2ccccc2)CC1=O (stereo not given),99*,0.9,0,12,5,4
Cc1oc(-c2ccccc2F)nc1CS(=O)CC(=O)NCc1ccc(F)cc1 (stereo not given),.,.,.,.,.,-18
Cc1cc(=O)n2[nH]c(Nc3cccc(Cl)c3)nc2n1,.,.,.,.,.,2
O=C(Nc1ccccc1)C1=C[C@@H](C2CC2)C[C@@H](OCc2ccc(CO)cc2)O1,-2,0.9,0,9,7,17
CC1CCCC(NC(=O)c2cccs2)C1C (stereo not given),.,.,.,.,.,3
